The results in this text go back to ChEMBL document CHEMBL1140366, “Novel P1 chain-extended HIV protease inhibitors possessing potent anti-HIV activity and remarkable inverse antiviral resistance profiles” (Bioorg Med Chem Lett, 2005).

The structures appear in SMILES notation.

In experiment [1] the test system is Human immunodeficiency virus. Nature of the experiment: Inhibitory concentration against wild type Human immuno deficiency virus (HXB2) was determined in an MT-4 cell line. It is filed as functional, organism-based. Particulars: Human immunodeficiency virus 1, MT4.
In experiment [2] the test system is Human immunodeficiency virus. Description: Inhibitory concentration against protease inhibitor-resistant mutant Human immuno deficiency virus (EP13) was determined in an MT-4 cell line. Conditions: Human immunodeficiency virus 1, MT4.
The subject of experiment [3] is Human immunodeficiency virus. Nature of the experiment: Inhibitory concentration against protease inhibitor-resistant mutant Human immuno deficiency virus (D545701) was determined in an MT-4 cell line. Particulars: Human immunodeficiency virus 1, MT4.
Experiment [4] relates to Canis lupus familiaris. Description: Bioavailability in dog at 0.5 mg/kg dose. It is filed as functional, organism-based.
Experiment [5] concerns Canis lupus familiaris. Nature of the experiment: Clearance in dogs at 0.5 mg/kg dose. It is filed as functional, organism-based. The arrangement: dose 0.5 mg/kg.
The subject of experiment [6] is Rattus norvegicus. Nature of the experiment: Clearance in rats at 1.0 mg/kg iv dose. It is filed as functional, organism-based. The arrangement: dose 1 mg/kg.
For experiment [7], the system named is Rattus norvegicus. Description: Bioavailability in rats at 1.0 mg/kg iv dose. It is filed as functional, organism-based.
The subject of experiment [8] is Rattus norvegicus. Nature of the experiment: Half life in rat was determined at a dose 1.0 mg/kg. It is filed as functional, organism-based. The arrangement: dose 1 mg/kg.
Experiment [9] concerns Canis lupus familiaris. Nature of the experiment: Half life in dogs at 0.5 mg/kg iv dose. It is filed as functional, organism-based. The arrangement: dose 0.5 mg/kg.
For experiment [10], the system named is Rattus norvegicus. Nature of the experiment: Bioavailability of the compound in rat was determined; Dose at 1.0 mg/kg. It is filed as functional, organism-based.
In experiment [11] the test system is Canis lupus familiaris. Nature of the experiment: Bioavailability in dog at 0.5 mg/kg dose co-administered with 4.0 mg/kg ritonavir. It is filed as functional, organism-based. A digest of the protocol:
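Ritonavir-boosted bioavailability was calculated as the oral AUC with co-administered ritonavir divided by the IV AUC without ritonavir.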

Experiment [12] relates to Canis lupus familiaris. Nature of the experiment: Clearance in dogs at 0.5 mg/kg iv dose. The arrangement: dose 0.5 mg/kg. It is filed as functional, organism-based.
Experiment [13] has as its system Canis lupus familiaris. Description: Half life in dogs at 0.5 mg/kg iv dose co-administered with ritonavir 4.0 mg/kg. It is filed as functional, organism-based.

Take `CC(C)CN(C[C@@H](O)[C@H](Cc1ccc(OCCNC(=O)N(C)C)cc1)NC(=O)O[C@H]1CO[C@H]2OCC[C@H]21)S(=O)(=O)c1ccc2c(c1)OCO2`: the 50% inhibitory concentration (IC50) stood at 37 nM in experiment [1], 9.1 nM in experiment [2] and 11 nM in experiment [3].

Regarding `CC(C)(C)NC(=O)[C@@H]1CN(Cc2cccnc2)CCN1C[C@@H](O)C[C@@H](Cc1ccccc1)C(=O)N[C@H]1c2ccccc2C[C@H]1O` [INDINAVIR], the half-inhibitory concentration (IC50) in experiment [1] was 50 nM; in experiment [2], 330 nM; in experiment [3], 440 nM.

In the case of `CNC(=O)NCCOc1ccc(C[C@H](NC(=O)O[C@H]2CO[C@H]3OCC[C@H]32)[C@H](O)CN(CC(C)C)S(=O)(=O)c2ccc3c(c2)OCO3)cc1`, the IC50 was 200 nM in experiment [1], 131 nM in experiment [2] and 130 nM in experiment [3].

With `COC(=O)NCCCOc1ccc(C[C@H](NC(=O)O[C@H]2CO[C@H]3OCC[C@H]32)[C@H](O)CN(CC(C)C)S(=O)(=O)c2ccc3c(c2)OCO3)cc1`, the IC50 in [1] came to 2.8 nM; in [2], 2.6 nM; in experiment [3], 7.1 nM. For the same compound, the bioavailability with Canis lupus familiaris [4] was 1%; in the experiment on Rattus norvegicus [7], 3%. The CL (mL.min-1.kg-1) with Canis lupus familiaris [5] amounted to 0.5; in the experiment on Rattus norvegicus [6], 0.717. Moreover, the results for the T1/2 in the experiment with Rattus norvegicus [8] and in the experiment with Canis lupus familiaris [9] were 12 min and 66 min, respectively.

With `COC(=O)NCCCCC(C)(C)CN(C[C@@H](O)[C@H](Cc1ccccc1)NC(=O)O[C@H]1CO[C@H]2OCC[C@H]21)S(=O)(=O)c1ccc2c(c1)OCO2`, the IC50 in experiment [1] came out at 2.2 nM; in experiment [2] it was 19 nM; in [3], 15 nM.

Turning to `COC(=O)NCCOc1ccc(C[C@H](NC(=O)O[C@H]2CO[C@H]3OCC[C@H]32)[C@H](O)CN(CC(C)C)S(=O)(=O)c2ccc3c(c2)OCO3)cc1`, the figures for the concentration for half-maximal inhibition (IC50) in experiment [1], in [2] and in [3] were 3 nM, 2.9 nM and 7.1 nM, respectively. The bioavailability with Rattus norvegicus [10] worked out at 1%; in the experiment on Canis lupus familiaris [4] it was 0%; in the experiment on Canis lupus familiaris [11], 33%. Also, the CL (mL.min-1.kg-1) in the experiment with Rattus norvegicus [6] is 0.917; in the experiment on Canis lupus familiaris [12] it was 1.13. The T1/2 with Rattus norvegicus [8] is 96 min; in the experiment with Canis lupus familiaris [13], 36 min.

For `CC(C)CN(C[C@@H](O)[C@H](Cc1ccc(OCCCCNC(=O)N(C)C)cc1)NC(=O)O[C@H]1CO[C@H]2OCC[C@H]21)S(=O)(=O)c1ccc2c(c1)OCO2`, the IC50 turned out to be 65 nM in experiment [1], 22 nM in experiment [2] and 32 nM in experiment [3].

Regarding `CNC(=O)NCCCOc1ccc(C[C@H](NC(=O)O[C@H]2CO[C@H]3OCC[C@H]32)[C@H](O)CN(CC(C)C)S(=O)(=O)c2ccc3c(c2)OCO3)cc1`, the IC50 in experiment [1] turned out to be 119 nM; in experiment [2] it was 56 nM; in experiment [3], 43 nM.

Turning to `CNC(=O)NCCCCOc1ccc(C[C@H](NC(=O)O[C@H]2CO[C@H]3OCC[C@H]32)[C@H](O)CN(CC(C)C)S(=O)(=O)c2ccc3c(c2)OCO3)cc1`, the IC50 was 60 nM in experiment [1], 26 nM in [2] and 22 nM in [3].

In the case of `CC(C)CN(C[C@@H](O)[C@H](Cc1ccc(OCCCCNS(C)(=O)=O)cc1)NC(=O)O[C@H]1CO[C@H]2OCC[C@H]21)S(=O)(=O)c1ccc2c(c1)OCO2`, the 50% inhibitory concentration (IC50) stood at 15 nM in [1], 5.9 nM in experiment [2] and 9.2 nM in experiment [3].

As for `CC(=O)NCCCCOc1ccc(C[C@H](NC(=O)O[C@H]2CO[C@H]3OCC[C@H]32)[C@H](O)CN(CC(C)C)S(=O)(=O)c2ccc3c(c2)OCO3)cc1`, the half-inhibitory concentration (IC50) in experiment [1] turned out to be 39 nM; in experiment [2] it was 13 nM; in experiment [3] it was 16 nM.

For the compound `COC(=O)NCCCCOc1ccc(C[C@H](NC(=O)O[C@H]2CO[C@H]3OCC[C@H]32)[C@H](O)CN(CC(C)C)S(=O)(=O)c2ccc3c(c2)OCO3)cc1`, the IC50 is 2.6 nM in experiment [1], 2.6 nM in experiment [2] and 6.6 nM in [3].

In the case of `Cc1cccc(C)c1OCC(=O)N[C@@H](Cc1ccccc1)[C@@H](O)C[C@H](Cc1ccccc1)NC(=O)[C@H](C(C)C)N1CCCNC1=O` [LOPINAVIR], the half-maximal inhibitory concentration (IC50) in experiment [1] was 40 nM; in experiment [2], 400 nM; in experiment [3] it was above 1000 nM.

Take `CC(C)CN(C[C@@H](O)[C@H](Cc1ccc(OCCCNS(C)(=O)=O)cc1)NC(=O)O[C@H]1CO[C@H]2OCC[C@H]21)S(=O)(=O)c1ccc2c(c1)OCO2`: the IC50 worked out at 41 nM in experiment [1], 20 nM in [2] and 21 nM in experiment [3].

For the compound `CC(C)CN(C[C@@H](O)[C@H](Cc1ccc(OCCCNC(=O)N(C)C)cc1)NC(=O)O[C@H]1CO[C@H]2OCC[C@H]21)S(=O)(=O)c1ccc2c(c1)OCO2`, the values for the IC50 in [1], in experiment [2] and in [3] were 25 nM, 11 nM and 11 nM, respectively.

For the compound `CC(C)CN(C[C@@H](O)[C@H](Cc1ccc(OCCCCN)cc1)NC(=O)O[C@H]1CO[C@H]2OCC[C@H]21)S(=O)(=O)c1ccc2c(c1)OCO2`, the IC50 turned out to be 15 nM in [1], 14 nM in experiment [2] and 28 nM in [3].

Take `CC(=O)NCCOc1ccc(C[C@H](NC(=O)O[C@H]2CO[C@H]3OCC[C@H]32)[C@H](O)CN(CC(C)C)S(=O)(=O)c2ccc3c(c2)OCO3)cc1`: the IC50 in [1] came to 140 nM; in [2], 52 nM; in experiment [3], 53 nM.

For the compound `CC(=O)NCCCOc1ccc(C[C@H](NC(=O)O[C@H]2CO[C@H]3OCC[C@H]32)[C@H](O)CN(CC(C)C)S(=O)(=O)c2ccc3c(c2)OCO3)cc1`, the results for the IC50 in experiment [1], in experiment [2] and in experiment [3] were 57 nM, 18 nM and 20 nM, respectively.

On to `CC(C)CN(C[C@@H](O)[C@H](Cc1ccc(OCCNS(C)(=O)=O)cc1)NC(=O)O[C@H]1CO[C@H]2OCC[C@H]21)S(=O)(=O)c1ccc2c(c1)OCO2`, for which the results for the IC50 in experiment [1], in [2] and in [3] were 62 nM, 9.1 nM and 20 nM, respectively.

As to `CC(C)CN(C[C@@H](O)[C@H](Cc1ccccc1)NC(=O)O[C@H]1CCOC1)S(=O)(=O)c1ccc(N)cc1` [AMPRENAVIR], the IC50 is 130 nM in experiment [1], 440 nM in experiment [2] and above 1000 nM in experiment [3].

Consider `COC(=O)N[C@H](C(=O)N[C@@H](Cc1ccccc1)[C@@H](O)CN(Cc1ccc(-c2ccccn2)cc1)NC(=O)[C@@H](NC(=O)OC)C(C)(C)C)C(C)(C)C` [ATAZANAVIR], for which the IC50 in experiment [1] is 25 nM; in [2] it was 93 nM; in experiment [3], 70 nM.

`CC(C)CN(C[C@@H](O)[C@H](Cc1ccc(OCCN)cc1)NC(=O)O[C@H]1CO[C@H]2OCC[C@H]21)S(=O)(=O)c1ccc2c(c1)OCO2`: the half-maximal inhibitory concentration (IC50) is 180 nM in experiment [1], 150 nM in experiment [2] and 130 nM in experiment [3].

`CC(C)CN(C[C@@H](O)[C@H](Cc1ccc(OCCCN)cc1)NC(=O)O[C@H]1CO[C@H]2OCC[C@H]21)S(=O)(=O)c1ccc2c(c1)OCO2`: the IC50 in [1] came to 67 nM; in experiment [2], 50 nM; in experiment [3] it was 65 nM.

For `Cc1c(O)cccc1C(=O)N[C@@H](CSc1ccccc1)[C@H](O)CN1C[C@H]2CCCC[C@H]2C[C@H]1C(=O)NC(C)(C)C` [NELFINAVIR], the IC50 in experiment [1] was 320 nM; in [2], 450 nM; in experiment [3], above 1000 nM.
